Test results from publication PMC8367020 (Journal of the American Chemical Society, 2021).
“And” between values parts separate entries of the source, which are not always exact repeats. Equal entries are not always repeated. Where two headings read alike, the source gives them in different places. Marks after values point to notes of the source that are not given here. Blank lines part the entries; values can stand above or below the compound they belong to.

Columns and labels:
[1] = system: aspartate aminotransferase (Asp-AT); test: Inhibition of Asp-AT; format: biochemical; settings: at concentrations up to 10 mM
[2] = system: alanine aminotransferase (Ala-AT); test: Inhibition of Ala-AT; format: biochemical; settings: at concentrations up to 10 mM
hOAT [3] = biological target: T1, hOAT (Homo sapiens, UniProt P04181); test: Denaturing intact protein mass spectrometry of hOAT inactivated by 6; format: binding
T1 sequence (P04181 26-439): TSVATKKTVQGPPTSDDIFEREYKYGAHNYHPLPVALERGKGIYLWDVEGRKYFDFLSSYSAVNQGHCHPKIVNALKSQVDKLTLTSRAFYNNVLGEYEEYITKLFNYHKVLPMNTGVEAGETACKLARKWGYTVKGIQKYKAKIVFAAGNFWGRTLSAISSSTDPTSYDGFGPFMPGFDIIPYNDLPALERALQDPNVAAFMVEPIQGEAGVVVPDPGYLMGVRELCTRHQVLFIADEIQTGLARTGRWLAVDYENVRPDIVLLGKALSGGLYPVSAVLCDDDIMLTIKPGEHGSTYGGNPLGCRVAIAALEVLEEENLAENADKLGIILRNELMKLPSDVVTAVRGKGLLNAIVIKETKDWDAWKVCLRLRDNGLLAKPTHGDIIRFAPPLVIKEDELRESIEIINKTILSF
In short: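 Intact hOAT fully inactivated by the test compound was analysed by denaturing intact-protein mass spectrometry, with untreated hOAT run alongside as a control. The added mass was read as the shift from the unmodified protein and compared with theoretical adduct masses.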

hOAT [4] = biological target: T1, hOAT; test: Stopped-flow transient-state spectrophotometry of hOAT reacting with 6; format: biochemical
In short: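 Stopped-flow at 10 °C. hOAT (6.94 µM final) was mixed with the test compound (e.g. 1040 µM final; several concentrations). CCD absorbance at 250–800 nm over 0.0137–9843 s came from spliced, averaged short- and long-time datasets, deconvolved by SVD. The 420 nm traces were fitted to three exponentials, and first-phase kobs was fitted against concentration. Quinonoid accumulation assumed ε ~30 mM−1cm−1.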

hOAT [5] = biological target: T1, hOAT; test: Partition ratio determination with hOAT; format: biochemical; settings: in the presence of α-KG, partition ratio = turnover number −1
hOAT [6] = biological target: T1, hOAT; test: 48-hour time-dependent dialysis of inactivated hOAT; format: biochemical; settings: 48-hour dialysis against buffer with excess PLP and α-KG
hOAT [7] = biological target: T1, hOAT; test: Time-dependent inactivation kinetics of hOAT; format: biochemical
hOAT [8] = biological target: T1, hOAT; settings: cited from earlier work
hOAT [9] = biological target: T1, hOAT; settings: cited from earlier work; remark: listed apart in the source
GABA-AT [10] = biological target: T2, GABA-AT (Sus scrofa, UniProt P80147); settings: cited from earlier work
hOAT [11] = biological target: T1, hOAT; settings: cited from earlier work; remark: listed apart in the source
GABA-AT [12] = biological target: T2, GABA-AT; test: Reversible inhibition of GABA-AT; format: biochemical; settings: Ki = IC50/(1+[S]/Km)
[13] = system: human-derived HCC mouse model; settings: 0.1 and 1.0 mg/kg; po; cited from earlier work
[14] = system: aspartate aminotransferase (Asp-AT); settings: up to 4 mM; cited from earlier work
[15] = system: alanine aminotransferase (Ala-AT); settings: up to 4 mM; cited from earlier work
[16] = hOAT inactivation, mean and standard error

T2 sequence (P80147 29-500): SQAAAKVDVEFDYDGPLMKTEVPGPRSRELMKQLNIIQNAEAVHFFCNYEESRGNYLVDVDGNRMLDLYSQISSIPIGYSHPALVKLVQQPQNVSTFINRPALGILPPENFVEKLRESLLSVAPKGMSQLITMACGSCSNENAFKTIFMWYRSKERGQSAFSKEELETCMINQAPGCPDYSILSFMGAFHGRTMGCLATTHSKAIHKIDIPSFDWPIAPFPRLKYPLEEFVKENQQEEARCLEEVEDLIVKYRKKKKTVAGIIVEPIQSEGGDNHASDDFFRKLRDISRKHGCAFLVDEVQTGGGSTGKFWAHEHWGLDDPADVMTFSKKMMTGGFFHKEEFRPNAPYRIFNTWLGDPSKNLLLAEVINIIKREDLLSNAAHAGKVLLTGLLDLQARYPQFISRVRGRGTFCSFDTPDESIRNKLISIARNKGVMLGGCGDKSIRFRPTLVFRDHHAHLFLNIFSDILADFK

inhibition of Asp-AT [1]: did not show noticeable inhibition | inhibition of Ala-AT [2]: did not show noticeable inhibition | hOAT in apo-enzyme state (hOAT [3]; denaturing MS conditions at pH 2.5): approximately 84% | hOAT covalently modified (hOAT [3]; denaturing MS, hOAT fully inactivated by 6, mass increase 370.07 Da): ~ 16% | rate of quinonoid decay (hOAT [4]): 0.09 s⁻¹ | rate of second external aldimine formation (bimolecular) (hOAT [4]; 420 nm): 6200 M⁻¹ s⁻¹ | rate constant of final phase (hOAT [4]; external aldimine decay with increase at ~275 nm): 0.007 s⁻¹ | rate of quinonoid species accumulation (hOAT [4]; ~560 nm): 0.4 s⁻¹ | Partition ratio (hOAT [5]): 34 and 34 ± 0 | residual activity of hOAT after dialysis (hOAT [6]): unchanged | Ki (hOAT [7]): 0.06 ± 0.03 mM | kinact/KI (hOAT [7]): 21.7 M⁻¹ s⁻¹ | improvement in inactivation efficiency (kinact/KI) (hOAT [7]; 6 versus 4, hOAT): 400 fold
SMILES: N[C@H]1C=C(C(=O)O)CC1(F)F [Compound 6, (S)-3-amino-4,4-difluorocyclopent-1-enecarboxylic acid]

Ki (hOAT [7]): 4 ± 1 mM
SMILES: N[C@H]1C[C@@H](C(=O)O)CC1(F)F [Compound 4, (1R,4S)-4-amino-3,3-difluorocyclopentanecarboxylic acid]
Ki (hOAT [8]; hOAT inactivation): 7.8 mM

SMILES: N[C@H]1C=C(C(=O)O)CCC1(F)F [Compound 2, (S)-3-amino-4,4-difluorocyclohex-1-enecarboxylic acid, reference compound]
improvement in inactivation efficiency (kinact/KI) against hOAT compared to 1 (hOAT [8]; versus compound 1): 23 fold

SMILES: N[C@H]1C[C@@H](C(=O)O)CC1=C(C(F)(F)F)C(F)(F)F [Compound 1, (1S,3S)-3-amino-4-(hexafluoropropan-2-ylidenyl)cyclopentane-1-carboxylic acid]
Fluoride ion release (hOAT [9]): 79 ± 2^b eq. | Ki (GABA-AT [10]; GABA-AT, weak reversible inhibition): 4.2 mM | inhibition of GABA-AT (in words) (GABA-AT [10]; preliminary screening): millimolar reversible inhibition | Partition ratio (hOAT [11]): 12 ± 1^b | Ki (GABA-AT [12]): 5.2 ± 0.6 mM | serum AFP levels [13]: remarkably decreased | tumor growth [13]: inhibited tumor growth | inhibition of Asp-AT [14]: no inhibition | inhibition of Ala-AT [15]: no inhibition | kinact/KI (hOAT [7]; hOAT inactivation efficiency): 16.7 ± 6.7 M⁻¹ s⁻¹ | Ki (hOAT [7]; [16]): 0.09 ± 0.03 mM | kinact (hOAT [7]; [16]): 0.09 ± 0.01 min⁻¹
